pIC50: −log10 of the molar value. Active and inactive are the calls of the source. No cut-off for these calls is given here.
Legend:
MCF7 [1] = assay: Cytotoxicity against human MCF7 cells after 48 hrs by MTT assay; assay type: functional, cell-based; conditions: for IC50 / pIC50: MCF7, 48 h; for IC50: read-out: pIC50 (converted); for pIC50: read-out: IC50
Method in brief: (§1)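 MTT assay. Cells were grown in DMEM with 10% FBS and penicillin/streptomycin at 37 °C under 5% CO2, seeded at 1–2×10^3 cells/well and treated 12 h later with 1×10^-12 to 1×10^-5 M ([…] from DMSO stock, final DMSO <0.5%) for 48 h. MTT was added at 0.5 mg mL⁻¹, formazan dissolved in DMSO and read at 570 nm. IC50 is the concentration giving 50% cytotoxicity. Quadruplicates, ≥3 independent experiments.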

[2] = (§2) Cytotoxicity against human U87 cells expressing wild-type p53 after 48 hrs by MTT assay; assay type: functional, cell-based, U-87MG ATCC; conditions: U-87 MG; for IC50: read-out: pIC50 (converted); for pIC50: read-out: IC50; method in brief: as §1
T98G [3] = assay: Cytotoxicity against human T98G cells expressing mutant p53 after 48 hrs by MTT assay; assay type: functional, cell-based; conditions: for IC50: read-out: pIC50 (converted); for pIC50: read-out: IC50; method in brief: as §1
U-87MG ATCC [4] = assay: as §2; assay type: functional, cell-based; method in brief: as §1
[5] = Haemolytic activity in human RBC after 1 hr by photometry; assay type: ADME, cell-based; conditions: Erythrocyte
Method in brief: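 Human EDTA blood was spun at 700xg for 10 min and the erythrocytes washed three times in cold PBS pH 7.4, then resuspended in it. Cells were incubated with varying compound concentrations for 1 h at 37 °C with shaking. After centrifugation, released haemoglobin was read at 540 nm to give the IC50. Mean ± SD, n = 4.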

MCF7 [6] = assay: Induction of apoptosis in human MCF7 cells assessed as irregularities in cellular shape at 1 uM after 48 hrs by DAPI staining; assay type: functional, cell-based
MCF7 [7] = assay: Induction of apoptosis in human MCF7 cells assessed as cell shrinkage at 1 uM after 48 hrs by DAPI staining; assay type: functional, cell-based
MCF7 [8] = assay: Induction of apoptosis in human MCF7 cells assessed as membrane blebbing at 1 uM after 48 hrs by DAPI staining; assay type: functional, cell-based
MCF7 [9] = assay: Induction of apoptosis in human MCF7 cells assessed as chromatin condensation at 1 uM after 48 hrs by DAPI staining; assay type: functional, cell-based
Method in brief: (§3)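 Cells were treated at 1 μM for 48 h, washed in PBS and fixed in 70% methanol for 30 min at room temperature. They were stained with 0.4 μg mL⁻¹ DAPI for 1 h in the dark, and nuclear condensation and fragmentation were scored by fluorescence microscopy (385–410 nm).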

MCF7 [10] = assay: Induction of apoptosis in human MCF7 cells assessed as DNA fragmentation at 1 uM after 48 hrs by DAPI staining; assay type: functional, cell-based; method in brief: as §3
T98G [11] = assay: Induction of apoptosis in human T98G cells assessed as irregularities in cellular shape at 1 uM after 48 hrs by DAPI staining; assay type: functional, cell-based
T98G [12] = assay: Induction of apoptosis in human T98G cells assessed as cell shrinkage at 1 uM after 48 hrs by DAPI staining; assay type: functional, cell-based
T98G [13] = assay: Induction of apoptosis in human T98G cells assessed as membrane blebbing at 1 uM after 48 hrs […]; assay type: functional, cell-based
T98G [14] = assay: Induction of apoptosis in human T98G cells assessed as chromatin condensation at 1 uM after 48 hrs by DAPI staining; assay type: functional, cell-based; method in brief: as §3
T98G [15] = assay: Induction of apoptosis in human T98G cells assessed as DNA fragmentation at 1 uM after 48 hrs by DAPI staining; assay type: functional, cell-based; method in brief: as §3
U-87MG ATCC [16] = assay: Induction of apoptosis in human U87 cells assessed as irregularities in cellular shape at 1 uM after 48 hrs by DAPI staining; assay type: functional, cell-based
U-87MG ATCC [17] = assay: Induction of apoptosis in human U87 cells assessed as cell shrinkage at 1 uM after 48 hrs by DAPI staining; assay type: functional, cell-based
U-87MG ATCC [18] = assay: Induction of apoptosis in human U87 cells assessed as membrane blebbing at 1 uM after 48 hrs by DAPI staining; assay type: functional, cell-based
U-87MG ATCC [19] = assay: Induction of apoptosis in human U87 cells assessed as chromatin condensation at 1 uM after 48 hrs by DAPI staining; assay type: functional, cell-based; method in brief: as §3
U-87MG ATCC [20] = assay: Induction of apoptosis in human U87 cells assessed as DNA fragmentation at 1 uM after 48 hrs by DAPI staining; assay type: functional, cell-based; method in brief: as §3
MCF7 [21] = assay: Induction of apoptosis in human MCF7 cells assessed as appearance of autophagolysosomes at 1 uM after 48 hrs by acridine orange/ethidium bromide staining-based microscopy; assay type: functional, cell-based
Method in brief: (§4)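 After 48 h at 1 μM, cells were incubated for 15 min in serum-free medium containing 1 μg mL⁻¹ acridine orange and 1 μg mL⁻¹ ethidium bromide. The medium was removed and cells imaged by inverted fluorescence microscopy (530–650 nm). Green/orange nuclear patterns and acidic cytoplasmic vacuoles were scored.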

T98G [22] = assay: Induction of apoptosis in human T98G cells assessed as appearance of autophagolysosomes at 1 uM after 48 hrs by acridine orange/ethidium bromide staining-based microscopy; assay type: functional, cell-based; method in brief: as §4
U-87MG ATCC [23] = assay: Induction of apoptosis in human U87 cells assessed as appearance of autophagolysosomes at 1 uM after 48 hrs by acridine orange/ethidium bromide staining-based microscopy; assay type: functional, cell-based; method in brief: as §4
MCF7 [24] = assay: Induction of apoptosis in human MCF7 cells assessed as chromatin condensation at 1 uM after 48 hrs by acridine orange/ethidium bromide staining-based microscopy; assay type: functional, cell-based; method in brief: as §4
T98G [25] = assay: Induction of apoptosis in human T98G cells assessed as chromatin condensation at 1 uM after 48 hrs by acridine orange/ethidium bromide staining-based microscopy; assay type: functional, cell-based; method in brief: as §4
U-87MG ATCC [26] = assay: Induction of apoptosis in human U87 cells assessed as chromatin condensation at 1 uM after 48 hrs by acridine orange/ethidium bromide staining-based microscopy; assay type: functional, cell-based; method in brief: as §4

## C/C(=N/NC(=S)Nc1cccc(I)c1)c1ccccn1
MCF7 [1]
  IC50: 45 nM
[2]
  IC50: 83.9 nM
T98G [3]
  IC50: 61 nM

## CC(=NNC(=S)Nc1cccc(Cl)c1)c1ccccn1 (mixture of isomers)
MCF7 [1]
  Activity: Dose-dependent effect
  pIC50: 7.62
[2]
  pIC50: 7.51
U-87MG ATCC [4]
  Activity: Dose-dependent effect
T98G [3]
  Activity: Dose-dependent effect
  pIC50: 9.00
[5]
  pIC50: < 5.00
MCF7 [6]
  Activity: Active
MCF7 [7]
  Activity: Active
MCF7 [8]
  Activity: Active
MCF7 [9]
  Activity: Active
MCF7 [10]
  Activity: Active
T98G [11]
  Activity: Active
T98G [12]
  Activity: Active
T98G [13]
  Activity: Active
T98G [14]
  Activity: Active
T98G [15]
  Activity: Active
U-87MG ATCC [16]
  Activity: Active
U-87MG ATCC [17]
  Activity: Active
U-87MG ATCC [18]
  Activity: Active
U-87MG ATCC [19]
  Activity: Active
U-87MG ATCC [20]
  Activity: Active
MCF7 [21]
  Activity: Active
T98G [22]
  Activity: Active
U-87MG ATCC [23]
  Activity: Active
MCF7 [24]
  Activity: Active
T98G [25]
  Activity: Active
U-87MG ATCC [26]
  Activity: Active

## C/C(=N\NC(=S)Nc1cccc(F)c1)c1ccccn1
MCF7 [1]
  IC50: 8.99 nM
[2]
  IC50: 18 nM
T98G [3]
  IC50: 12 nM

## C/C(=N/NC(=S)Nc1ccccc1[N+](=O)[O-])c1ccccn1
MCF7 [1]
  IC50: 5.7 nM
[2]
  IC50: 4.3 nM
T98G [3]
  IC50: 6.61 nM

## C/C(=N\NC(=S)Nc1ccc(F)cc1)c1ccccn1
MCF7 [1]
  IC50: 1.2 nM
[2]
  IC50: 10 nM
T98G [3]
  IC50: 17 nM

## C/C(=N/NC(=S)Nc1cccc(F)c1)c1ccccn1
MCF7 [1]
  IC50: 8.99 nM
[2]
  IC50: 18 nM
T98G [3]
  IC50: 12 nM

## C/C(=N\NC(=S)Nc1ccccc1[N+](=O)[O-])c1ccccn1
MCF7 [1]
  IC50: 5.7 nM
[2]
  IC50: 4.3 nM
T98G [3]
  IC50: 6.61 nM

## C/C(=N/NC(=S)Nc1ccc([N+](=O)[O-])cc1)c1ccccn1
MCF7 [1]
  IC50: 52 nM
[2]
  IC50: 160 nM
T98G [3]
  IC50: 140 nM

## C/C(=N/NC(=S)Nc1cccc(Cl)c1)c1ccccn1
MCF7 [1]
  IC50: 24 nM
[2]
  IC50: 31 nM
T98G [3]
  IC50: 1 nM

## C/C(=N\NC(=S)Nc1ccccc1Cl)c1ccccn1
MCF7 [1]
  IC50: 0.16 nM
[2]
  IC50: 2.6 nM
T98G [3]
  IC50: 1.1 nM

## C/C(=N/NC(=S)Nc1ccccc1I)c1ccccn1
MCF7 [1]
  IC50: 4.1 nM
[2]
  IC50: 6.1 nM
T98G [3]
  IC50: 8.09 nM

## C/C(=N\NC(=S)Nc1ccc(I)cc1)c1ccccn1
MCF7 [1]
  IC50: 6.61 nM
[2]
  IC50: 59 nM
T98G [3]
  IC50: 64 nM

## C/C(=N/NC(=S)Nc1ccc(I)cc1)c1ccccn1
MCF7 [1]
  IC50: 6.61 nM
[2]
  IC50: 59 nM
T98G [3]
  IC50: 64 nM

## C/C(=N/NC(=S)Nc1ccccc1Cl)c1ccccn1
MCF7 [1]
  IC50: 0.16 nM
[2]
  IC50: 2.6 nM
T98G [3]
  IC50: 1.1 nM

## C/C(=N/NC(=S)Nc1ccccc1F)c1ccccn1
MCF7 [1]
  IC50: 0.39 nM
[2]
  IC50: 5 nM
T98G [3]
  IC50: 3.1 nM

## C/C(=N/NC(=S)Nc1ccc(Cl)cc1)c1ccccn1
MCF7 [1]
  IC50: 8.49 nM
[2]
  IC50: 1.7 nM
T98G [3]
  IC50: 5.9 nM

## C/C(=N\NC(=S)Nc1ccc([N+](=O)[O-])cc1)c1ccccn1
MCF7 [1]
  IC50: 52 nM
[2]
  IC50: 160 nM
T98G [3]
  IC50: 140 nM

## C/C(=N\NC(=S)Nc1cccc(Cl)c1)c1ccccn1
MCF7 [1]
  IC50: 24 nM
[2]
  IC50: 31 nM
T98G [3]
  IC50: 1 nM

## COc1cc([C@@H]2c3cc4c(cc3[C@@H](O[C@@H]3O[C@@H]5CO[C@@H](C)O[C@H]5[C@H](O)[C@H]3O)[C@H]3COC(=O)[C@H]23)OCO4)cc(OC)c1O [ETOPOSIDE]
MCF7 [1]
  pIC50: 6.32
[2]
  pIC50: 6.21
T98G [3]
  pIC50: 6.34

## C/C(=N\NC(=S)Nc1ccccc1F)c1ccccn1
MCF7 [1]
  IC50: 0.39 nM
[2]
  IC50: 5 nM
T98G [3]
  IC50: 3.1 nM

## C/C(=N\NC(=S)Nc1ccccc1I)c1ccccn1
MCF7 [1]
  IC50: 4.1 nM
[2]
  IC50: 6.1 nM
T98G [3]
  IC50: 8.09 nM

## C/C(=N/NC(=S)Nc1cccc([N+](=O)[O-])c1)c1ccccn1
MCF7 [1]
  IC50: 38 nM
[2]
  IC50: 69 nM
T98G [3]
  IC50: 140 nM

## C/C(=N\NC(=S)Nc1ccc(Cl)cc1)c1ccccn1
MCF7 [1]
  IC50: 8.49 nM
[2]
  IC50: 1.7 nM
T98G [3]
  IC50: 5.9 nM

## C/C(=N/NC(=S)Nc1ccc(F)cc1)c1ccccn1
MCF7 [1]
  IC50: 1.2 nM
[2]
  IC50: 10 nM
T98G [3]
  IC50: 17 nM

## C/C(=N/NC(=S)Nc1ccccc1)c1ccccn1
MCF7 [1]
  IC50: 0.18 nM
[2]
  IC50: 1.4 nM
T98G [3]
  IC50: 6.81 nM

## C/C(=N\NC(=S)Nc1cccc([N+](=O)[O-])c1)c1ccccn1
MCF7 [1]
  IC50: 38 nM
[2]
  IC50: 69 nM
T98G [3]
  IC50: 140 nM

## C/C(=N\NC(=S)Nc1ccccc1)c1ccccn1
MCF7 [1]
  IC50: 0.18 nM
[2]
  IC50: 1.4 nM
T98G [3]
  IC50: 6.81 nM

## C/C(=N\NC(=S)Nc1cccc(I)c1)c1ccccn1
MCF7 [1]
  IC50: 45 nM
[2]
  IC50: 83.9 nM
T98G [3]
  IC50: 61 nM

Source: ChEMBL document CHEMBL2034980, “N⁴-Phenyl-substituted 2-acetylpyridine thiosemicarbazones: cytotoxicity against human tumor cells, structure-activity relationship studies and investigation on the mechanism of action” (Bioorg Med Chem, 2012)
